Reference: ChEMBL document CHEMBL4024799, “Synthesis and Biological Characterization of Aryl Uracil Inhibitors of Hepatitis C Virus NS5B Polymerase: Discovery of ABT-072, a trans-Stilbene Analog with Good Oral Bioavailability” (J Med Chem, 2018)
Converted amounts (≈) assume the structure as drawn. The source made the active and inactive calls. No cut-off for these calls is given here.

Experiments:
[1] = Oral bioavailability in Sprague-Dawley rat at 30 mg/kg; format: ADME, organism-based; conditions: in vivo
Method in brief: (§1)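 Sprague-Dawley rats, n = 3 per experiment; solution in DMSO:PEG400 (1:9, v/v) given IV or oral; 5 mg/kg for both routes, and 30 mg/kg oral; plasma t1/2, Vss, clearance, Cmax, AUC and F% determined.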

[2] = Ratio of drug level in dog liver to plasma at 2.5 mg/kg, po after 24 hrs; format: ADME, organism-based, Canis lupus familiaris
[3] = Terminal half life in human at 160 mg administered as single dose; format: ADME; conditions: in vivo, read-out: beta t1/2 (converted)
Method in brief: (§2)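 Single oral doses of 80, 160 or 320 mg in healthy subjects; plasma concentration-time profiles reported as mean (+SD); Cmax and terminal phase half-life derived.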

[4] = Ratio of drug level in dog liver to plasma at 2.5 mg/kg, po after 12 hrs; format: ADME, organism-based, Canis lupus familiaris
[5] = system: Hepatitis C virus (isolate BK); assay: Inhibition of HCV genotype 1b BK NS5B RNA dependent RNA polymerase M414T mutant assessed as reduction in [3H]UTP incorporation in to RNA preincubated for 15 mins followed by [3H]UTP addition measured after 3 hrs by microbeta scintillation counting method
Method in brief: (§3)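 Standard NS5B polymerase inhibition assay using genotype 1a (H77) or 1b (BK) enzyme. RNA product formation was measured as ³H-UTP incorporated into RNA, read by scintillation counting. IC50 was calculated with a standard IC50 equation.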

[6] = Oral bioavailability in dog at 2.5 mg/kg; format: ADME, organism-based, Canis lupus familiaris; conditions: in vivo
[7] = Ratio of drug level in Sprague-Dawley rat liver to plasma at 5 mg/kg, po after 24 hrs; format: ADME, organism-based
Method in brief: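 Male/female not given; Sprague-Dawley rats, n = 3 per experiment, single 5 mg/kg oral dose given as a solution in DMSO:PEG400 (1:9, v/v). Drug concentrations measured in liver tissue and plasma at 12 h and 24 h post-dose; value reported as the liver-to-plasma concentration ratio.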

[8] = Terminal half life in human at 80 mg administered as single dose; format: ADME; conditions: in vivo, read-out: beta t1/2 (converted); method in brief: as §2
[9] = Aqueous solubility of the compound at pH 7.2; format: physicochemical; conditions: buffer, read-out: solubility
[10] = system: Hepatitis C virus; assay: Antiviral activity against HCV genotype 1b Con1 infected in human HuH7 cells harboring HCV subgenomic bicistronic replicon after 3 days by luciferase reporter gene assay; format: functional, cell-based, Hepacivirus hominis; conditions: genotype 1b Con1, Huh-7, 72 h
Method in brief: (§4)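 Subgenomic genotype 1a (H77) or 1b (Con1) replicons carrying firefly luciferase, transfected into Huh-7 cells. Replication inhibition was read as luciferase level in cell lysate on a luminometer and reported as EC50. Runs were done without human plasma or with 40% human plasma added, to assess inhibitor–protein binding.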

[11] = system: Hepatitis C virus (isolate BK); assay: Inhibition of HCV genotype 1b BK NS5B RNA dependent RNA polymerase Y448H mutant assessed as reduction in [3H]UTP incorporation in to RNA preincubated for 15 mins followed by [3H]UTP addition measured after 3 hrs by microbeta scintillation counting method; method in brief: as §3
[12] = Cmax in human infected with HCV genotype 1 at 160 mg administered once daily for 2 days; format: ADME; parameters: dose 160 mg; conditions: in vivo
Method in brief: (§5)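 HCV GT1-infected patients (N=4) given 160 mg once daily for 2 days; plasma Cmax, AUC and t1/2 determined.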

[13] = Half life in human infected with HCV genotype 1 at 160 mg administered once daily for 2 days; format: ADME; conditions: in vivo; method in brief: as §5
[14] = AUC (0 to 24 hrs) in human infected with HCV genotype 1 at 160 mg administered once daily for 2 days; format: ADME; parameters: time < 24 hr, dose 160 mg; conditions: in vivo; method in brief: as §5
[15] = Plasma clearance in Sprague-Dawley rat at 5 mg/kg, iv; format: ADME, organism-based; method in brief: as §1
[16] = system: Hepatitis C virus; assay: Antiviral activity against HCV genotype 1b Con1 infected in human HuH7 cells harboring HCV subgenomic bicistronic replicon after 3 days in presence of 40% human plasma by luciferase reporter gene assay; format: functional, cell-based, Hepacivirus hominis; conditions: genotype 1b Con1, Huh-7, 72 h; method in brief: as §4
[17] = system: Plasma; assay: Drug level in po dosed dog plasma up to 24 hrs; format: ADME, organism-based, Canis lupus familiaris; conditions: in vivo
Method in brief: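 Dogs given oral doses; liver tissue and plasma drug levels measured at 12 and 24 h; liver:plasma ratio calculated.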

[18] = AUC (infinity) in human at 80 mg administered as single dose; format: ADME; parameters: dose 80 mg, time infinity; conditions: in vivo; method in brief: as §2
[19] = Plasma clearance in dog at 2.5 mg/kg, iv; format: ADME, organism-based, Canis lupus familiaris
[20] = Terminal half life in human at 320 mg administered as single dose; format: ADME; conditions: in vivo, read-out: beta t1/2 (converted); method in brief: as §2
[21] = system: Plasma; assay: Drug level in po dosed Sprague-Dawley rat plasma up to 24 hrs; format: ADME, organism-based; conditions: in vivo
Method in brief: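 Sprague-Dawley rats given oral doses; liver tissue and plasma levels measured at 12 and 24 h; liver:plasma ratio calculated.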

[22] = system: Hepatitis C virus; assay: Antiviral activity against HCV genotype 1a H77 infected in human HuH7 cells harboring HCV subgenomic bicistronic replicon after 3 days by luciferase reporter gene assay; format: functional, cell-based, Hepacivirus hominis; conditions: genotype 1a H77, Huh-7, 72 h; method in brief: as §4
[23] = system: Hepatitis C virus (isolate H77); assay: Inhibition of HCV genotype 1a H77 NS5B RNA dependent RNA polymerase M414T mutant assessed as reduction in [3H]UTP incorporation in to RNA preincubated for 15 mins followed by [3H]UTP addition measured after 3 hrs by microbeta scintillation counting method; method in brief: as §3
[24] = Tmax in human at 160 mg administered as single dose; format: ADME; conditions: in vivo
[25] = Cmax in human at 320 mg administered as single dose; format: ADME; parameters: dose 320 mg; conditions: in vivo; method in brief: as §2
[26] = Cmax in dog at 30 mg/kg, po; format: ADME, organism-based, Canis lupus familiaris; parameters: dose 30 mg/kg, route oral; conditions: in vivo
[27] = Half life in Sprague-Dawley rat at 5 mg/kg, iv; format: ADME, organism-based; conditions: in vivo; method in brief: as §1
[28] = Cmax in dog at 2.5 mg/kg, po; format: ADME, organism-based, Canis lupus familiaris; parameters: dose 2.5 mg/kg, route oral; conditions: in vivo
[29] = system: Plasma; assay: Drug uptake in human plasma administered as single dose; format: ADME, cell-free
[30] = Tmax in human at 320 mg administered as single dose; format: ADME; conditions: in vivo
[31] = Half life in Sprague-Dawley rat at 30 mg/kg, po; format: ADME, organism-based; conditions: in vivo; method in brief: as §1
[32] = system: Canis familiaris; assay: AUC in dog at 2.5 mg/kg, iv; format: ADME, organism-based, Canis lupus familiaris; conditions: in vivo
[33] = system: Canis familiaris; assay: AUC in dog at 2.5 mg/kg, po; format: ADME, organism-based, Canis lupus familiaris; conditions: in vivo
[34] = Tmax in human infected with HCV genotype 1 at 160 mg administered once daily for 2 days; format: ADME; conditions: in vivo
[35] = Volume of distribution at steady state in Sprague-Dawley rat at 5 mg/kg, iv; format: ADME, organism-based; conditions: in vivo, read-out: Vdss
Method in brief: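 Sprague-Dawley rats, n = 3 per experiment, each given a 5 mg/kg intravenous dose. The compound was formulated as a solution in DMSO:PEG400 (1:9, v/v). Plasma concentration–time data were used to derive pharmacokinetic parameters, including Vss.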

[36] = AUC in Sprague-Dawley rat at 5 mg/kg, po; format: ADME, organism-based; conditions: in vivo; method in brief: as §1
[37] = Cmax in Sprague-Dawley rat at 5 mg/kg, po; format: ADME, organism-based; parameters: dose 5 mg/kg, route oral; conditions: in vivo; method in brief: as §1
[38] = Inhibition of HCV genotype 2a NS5B RNA dependent RNA polymerase assessed as reduction in [3H]UTP incorporation in to RNA preincubated for 15 mins followed by [3H]UTP addition measured after 3 hrs by microbeta scintillation counting method; parameters: species or system Hepatitis C virus subtype 2a
[39] = Half life in dog at 30 mg/kg, po; format: ADME, organism-based, Canis lupus familiaris; conditions: in vivo
[40] = system: Rattus norvegicus; assay: AUC in Sprague-Dawley rat at 30 mg/kg, po; format: ADME, organism-based; conditions: in vivo; method in brief: as §1
[41] = AUC (infinity) in human at 160 mg administered as single dose; format: ADME; parameters: dose 160 mg, time infinity; conditions: in vivo; method in brief: as §2

COc1c(/C=C/c2ccc(NS(C)(=O)=O)cc2)cc(-n2ccc(=O)[nH]c2=O)cc1C(C)(C)C [ABT-072]
bioavailability [1]: 63% | Kp at 24 h [2]: 10 | half-life [3]: 458 min | Kp at 12 h [4]: 11 | inhibition [5]: inactive | bioavailability [6]: 86% | Kp at 24 h [7]: 46 | half-life [8]: 490 min | solubility [9]: 20.7 µM (≈ 9.72 µg/mL) | EC50 [10]: 0.3 nM | inhibition [11]: inactive | Cmax [12]: 415 ng/mL | half-life [13]: 514 min | AUC at 24 h [14]: 4180 ng·h/mL | clearance [15]: 15 mL/min/kg | EC50 [16]: 2.4 nM | Drug uptake [17]: Dose-dependent effect | AUC(0-inf) [18]: 2440 ng·h/mL | clearance [19]: 2.5 mL/min/kg | half-life [20]: 421 min | Drug uptake [21]: Dose-dependent effect | EC50 [22]: 1.1 nM | inhibition [23]: inactive | Tmax [24]: 6.8 h | Cmax [25]: 486 ng/mL | Cmax [26]: 7560 ng/mL | half-life [27]: 174 min | Cmax [28]: 880 ng/mL | Drug uptake [29]: Dose-dependent effect | Tmax [30]: 8.8 h | half-life [31]: 210 min | AUC [32]: 16.8 µg·h/mL | AUC [33]: 14.4 µg·h/mL | Tmax [34]: 3.6 h | Vd [35]: 3.7 L/kg | AUC [36]: 2520 ng·h/mL | Cmax [37]: 280 ng/mL | IC50 [38]: 23 µM | half-life [39]: 576 min | AUC [40]: 21.6 µg·h/mL | AUC(0-inf) [41]: 4640 ng·h/mL
